Experimental data pooled from the literature.
CHRM4: Muscarinic acetylcholine receptor M4 (CHRM4, Homo sapiens, UniProt P08173)
HRH1: Histamine H1 receptor (HRH1, Homo sapiens, UniProt P35367)

CC(C)(COP(=O)(O)OP(=O)(O)OC[C@H]1O[C@@H](n2cnc3c(N)ncnc32)[C@H](O)[C@@H]1OP(=O)(O)O)[C@@H](O)C(=O)NCCC(=O)NCCSC(=O)c1ccccc1N  Kd (pqsD (Pseudomonas aeruginosa, UniProt P20582, C113A); binding, ITC): ~57 µM
Cc1cc(N2CCNCC2)nc2ccccc12  Ki (CHRM4; ligand displacement, radioligand; cell membranes): > 63.1 µM
CC[C@H](C)[C@H](NC(=O)[C@H](CS)NC(=O)[C@H](CCC(N)=O)NC(=O)[C@H](CC(C)C)NC(=O)[C@H](CCCCN)NC(=O)[C@H](CCCNC(=N)N)NC(=O)[C@H](C)NC(=O)[C@@H](NC(=O)[C@H](CCC(N)=O)NC(=O)[C@@H](NC(=O)[C@H](CCC(=O)O)NC(=O)[C@H](C)NC(=O)[C@H](CCC(N)=O)NC(=O)[C@H](Cc1c[nH]cn1)NC(=S)Nc1ccc2c(c1)C(=O)OC21c2ccc(O)cc2Oc2cc(O)ccc21)C(C)C)[C@@H](C)CC)C(=O)N[C@@H](C)C(=O)N[C@@H](CC(=O)O)C(=O)N[C@@H](CCC(N)=O)C(=O)N[C@@H](Cc1ccccc1)C(=O)N[C@@H](Cc1c[nH]cn1)C(=O)N[C@@H](CCCNC(=N)N)C(=O)N[C@@H](CC(C)C)C(=O)N[C@@H](Cc1c[nH]cn1)C(=O)N[C@H](C(=O)N[C@@H](CCC(N)=O)C(=O)N[C@@H](CCC(N)=O)C(=O)O)C(C)C  Kd (Induced myeloid leukemia cell differentiation protein Mcl-1 (MCL1, Homo sapiens, UniProt Q07820, R263A); cell-free assay, FP): 49 µM
CCCCC/C=C\C/C=C\C/C=C\C/C=C\CCCC(=O)OCCN  Kd (Cytochrome P450 2J2 (CYP2J2, Homo sapiens, UniProt P51589); binding, absorbance): 14 µM
NC(N)=NCCC[C@H](NC(=O)OCc1ccccc1)C(=O)O  Ki (Serine protease 1 (PRSS1, Bos taurus, UniProt P00760); enzyme activity, inhibitor, absorbance; pH 7.2): 1230 µM
Fc1ccc([C@@H]2CCNC[C@H]2COc2ccc3c(c2)OCO3)cc1  Ki (Beta-1 adrenergic receptor (ADRB1, Homo sapiens, UniProt P08588); ligand displacement, radioligand): 10 µM
CC[C@H](C)[C@H](NC(=O)[C@H](CCCNC(=N)N)NC(=O)[C@H](CC(C)C)NC(=O)[C@@H](N)Cc1ccccc1)C(=O)N[C@@H](CCCNC(=N)N)C(=O)N1CCC[C@H]1C(=O)N[C@@H](CCCCN)C(=O)O  Ki (HRH1; cell-free assay, radioligand): > 10 µM
Nc1cccc2cc3ccccc3cc12  Kd (Ferritin light chain (FTL, Equus caballus, UniProt P02791); binding, fluorescence): 9 µM
CC(C)C[C@H](NC(=O)[C@H](CCCCN)NC(=O)[C@@H]1CCCN1C(=O)[C@@H](N)CCCNC(=N)N)C(=O)N[C@@H](CCCCN)C(=O)O  Ki (HRH1; cell-free assay, radioligand): > 10 µM
CNc1nc2cc(OCCCCN3CCN(c4cccc(Cl)c4Cl)CC3)ccc2s1  Ki (HRH1; ligand displacement, radioligand): 0.056 µM
O=C(Nc1cccc(-c2ccn3c(CC4CC4)nnc3c2C(F)(F)F)c1)c1ccc(S(=O)(=O)F)cc1  EC50 (Metabotropic glutamate receptor 1 (GRM1, Homo sapiens, UniProt Q13255); calcium signal, agonist): > 50.1 µM
CSCC[C@H](NC(=O)[C@@H](NC(=O)[C@@H](N)Cc1ccc(O)cc1)C(C)C)C(=O)NCC(=O)N[C@@H](Cc1c[nH]cn1)C(=O)O  EC50 (Melanocortin receptor 5 (Mus musculus, UniProt P41149); reporter gene, agonist): 26.8 µM
OC(c1ccc(F)cc1)C(F)(F)CCN1CCC(O)(c2ccc(Cl)cc2)CC1 (racemic)  Ki (HRH1; cell-free assay, radioligand): 0.408 µM
c1cc(N2CCNCC2)c2cc[nH]c2c1  Ki (CHRM4; ligand displacement, radioligand; cell membranes): > 63.1 µM
N[C@@H](CCP(=O)(O)O)C(=O)O  EC50 (Metabotropic glutamate receptor 4 (GRM4, Homo sapiens, UniProt Q14833); calcium signal, agonist): 0.151 µM
